Experimental data: ChEMBL document CHEMBL2331537, “Effective inhibition of acid and neutral ceramidases by novel B-13 and LCL-464 analogues” (Bioorg Med Chem, 2013)
Active and inactive are the calls of the source. The calls are words filed in the database; no cut-off is given here.

How the values were obtained:
MDA-MB-231 [1] = experiment: Elevation of total ceramide level in human MDA-MB-231 cells at 50 uM after 24 hrs by LC-MS/MS analysis relative to control; assay type: functional
Outline: (§1)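 MDA-MB-231 cells were exposed to inhibitor for 24 h at 37 °C at the concentration given in each line. Lipids were extracted by modified Bligh & Dyer with 20 pmol C17-ceramide as internal standard. Analysis was positive-mode LC–MS/MS on a C18 column, isocratic acetonitrile/2-propanol 3:2 with 1% formic acid. Values are mean SD of three independent experiments versus control.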

MDA-MB-231 [2] = experiment: Elevation of total ceramide level in human MDA-MB-231 cells at 25 uM after 24 hrs by LC-MS/MS analysis relative to control; assay type: functional; outline: as §1
MDA-MB-231 [3] = experiment: Induction of apoptosis in human MDA-MB-231 cells assessed as increase in cytoplasmic histone-associated DNA fragment level after 24 hrs by ELISA; assay type: functional, cell-based; details: MDA-MB-231, 24 h
Outline: (§2)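 Cells were seeded for 24 h, then treated 24 h in DMEM with compound or DMSO vehicle. Cytoplasmic histone-associated DNA fragments were measured photometrically by Cell Death Detection ELISA Plus, following the kit protocol. Values are % of control (mean S.D., n = 3); dose–response is read as optical density.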

MDA-MB-231 [4] = experiment: Induction of apoptosis in human MDA-MB-231 cells assessed as increase in cytoplasmic histone-associated DNA fragment level at 25 to 50 uM after 24 hrs by ELISA relative to control; assay type: functional; outline: as §2
[5] = target: T1, Acid ceramidase (Homo sapiens) (UniProt Q13510); experiment: Inhibition of human recombinant acid ceramidase using Acyl-NBD-C12-cer as substrate at 80 uM after 8 hrs by fluorescence assay
T1 sequence (whole entry): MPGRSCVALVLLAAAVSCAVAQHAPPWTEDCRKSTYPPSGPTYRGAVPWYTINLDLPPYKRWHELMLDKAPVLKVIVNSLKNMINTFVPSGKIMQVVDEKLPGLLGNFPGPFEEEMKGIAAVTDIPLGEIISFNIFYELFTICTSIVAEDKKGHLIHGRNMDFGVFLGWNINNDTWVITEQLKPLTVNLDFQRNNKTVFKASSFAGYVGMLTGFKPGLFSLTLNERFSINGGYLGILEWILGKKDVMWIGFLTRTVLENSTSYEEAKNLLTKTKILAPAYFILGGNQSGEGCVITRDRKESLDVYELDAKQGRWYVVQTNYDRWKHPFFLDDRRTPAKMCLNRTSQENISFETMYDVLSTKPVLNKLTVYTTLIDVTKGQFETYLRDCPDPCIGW
Outline: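 Recombinant human enzyme (60 total protein) was in 200 mM sodium acetate pH 4.5, 200 mM NaCl, 0.1% Triton X-100, DMSO <5% v/v. Final substrate was 15 and inhibitor 80, incubated 8 h at 37 °C. Reactions were quenched with chloroform/methanol 2:1 and NBD-fatty acid separated by TLC. Imaging used ex 430/em 550 nm; % hydrolysis versus no-inhibitor control, mean SD, three experiments.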

[6] = target: Neutral ceramidase (Homo sapiens) (UniProt Q9NR71); experiment: Inhibition of human recombinant neutral ceramidase using Acyl-NBD-C12-cer as substrate at 80 uM after 2 hrs by fluorescence assay
Outline: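 Recombinant human enzyme at 25 ng/mL final was in 200 mM sodium acetate pH 7.0, 200 mM NaCl, 0.1% Triton X-100. Final substrate was 15 and inhibitor 80, incubated 2 h at 37 °C. Reactions were chloroform/methanol quenched and cleaved/uncleaved NBD substrate resolved by TLC with fluorescence imaging. Values are % of no-inhibitor control, mean SD, three experiments.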

Alkaline ceramidase 2 = Alkaline ceramidase 2 (Homo sapiens, UniProt Q5QJU3); experiment: Inhibition of alkaline ceramidase 2 in human HL-60 cells using 3H]C16-ceramide as substrate after 1 hr by liquid scintillation counting analysis; assay type: cell-based
HL-60 = experiment: Cytotoxicity against human HL60 cells assessed as growth inhibition by trypan blue dye exclusion assay
MDA-MB-231 [7] = experiment: Elevation of C24-ceramide level in human MDA-MB-231 cells at 50 uM by LC-MS/MS analysis; assay type: functional, cell-based; outline: as §1
MDA-MB-231 [8] = experiment: Elevation of C16-ceramide level in human MDA-MB-231 cells at 25 uM by LC-MS/MS analysis; assay type: functional, cell-based; outline: as §1
MDA-MB-231 [9] = experiment: Elevation of C18-ceramide level in human MDA-MB-231 cells at 25 uM by LC-MS/MS analysis; assay type: functional, cell-based; outline: as §1
MDA-MB-231 [10] = experiment: Elevation of C24-ceramide level in human MDA-MB-231 cells at 25 uM by LC-MS/MS analysis; assay type: functional, cell-based; outline: as §1
MDA-MB-231 [11] = experiment: Elevation of C16-ceramide level in human MDA-MB-231 cells at 50 uM by LC-MS/MS analysis; assay type: functional, cell-based; outline: as §1
MDA-MB-231 [12] = experiment: Elevation of C18-ceramide level in human MDA-MB-231 cells at 50 uM by LC-MS/MS analysis; assay type: functional, cell-based; outline: as §1

Sequence of Neutral ceramidase (Homo sapiens) (Q9NR71 whole entry): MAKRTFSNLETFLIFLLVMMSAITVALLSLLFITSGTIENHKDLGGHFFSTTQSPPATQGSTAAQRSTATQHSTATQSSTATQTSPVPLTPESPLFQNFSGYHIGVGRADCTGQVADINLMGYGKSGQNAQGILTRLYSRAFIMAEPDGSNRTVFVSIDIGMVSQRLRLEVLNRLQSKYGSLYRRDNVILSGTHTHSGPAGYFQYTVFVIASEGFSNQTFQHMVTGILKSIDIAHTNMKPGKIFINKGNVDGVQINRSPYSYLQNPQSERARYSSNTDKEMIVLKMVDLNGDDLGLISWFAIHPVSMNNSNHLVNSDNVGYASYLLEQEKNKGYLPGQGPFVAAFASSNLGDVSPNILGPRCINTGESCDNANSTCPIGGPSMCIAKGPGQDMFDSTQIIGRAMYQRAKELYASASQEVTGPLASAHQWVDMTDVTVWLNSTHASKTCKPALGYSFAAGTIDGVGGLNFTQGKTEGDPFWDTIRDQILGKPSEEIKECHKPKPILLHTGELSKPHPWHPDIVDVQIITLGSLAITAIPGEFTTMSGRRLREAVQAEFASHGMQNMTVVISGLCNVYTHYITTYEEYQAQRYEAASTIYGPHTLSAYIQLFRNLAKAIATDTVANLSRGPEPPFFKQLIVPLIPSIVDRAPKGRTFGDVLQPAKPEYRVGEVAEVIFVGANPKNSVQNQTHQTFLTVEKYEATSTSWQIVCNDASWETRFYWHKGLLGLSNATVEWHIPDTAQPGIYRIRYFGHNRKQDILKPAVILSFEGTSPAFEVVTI

Row | Structure (SMILES) | Activity (MDA-MB-231 [1]) | inhibition [5] | inhibition [6] | further results
1 | CCCCCCCCCCCCCC(=O)NCC(O)c1ccccc1 (racemic) | >=150% | – | – | –
2 | CCCCCCCCCCCCCC(=O)N[C@H](CO)[C@H](O)c1ccc(N)cc1 | 300% | Active | Active | Activity (MDA-MB-231 [2]): 300%; EC50 (MDA-MB-231 [3]): 59 µM; fold change (FC) (MDA-MB-231 [4]): 3
3 | CCCCCCCCCCCCCC(=O)N[C@H](C)[C@@H](O)c1ccccc1 | – | 60% | 8% | IC50 (Alkaline ceramidase 2): 1 µM
4 | CCCCCCCCCCCCCC(=O)N[C@H](CO)[C@H](O)c1ccc([N+](=O)[O-])cc1 | 350% | Active | – | IC50 (HL-60): 1.5 µM; Activity (MDA-MB-231 [7]): Active; Activity (MDA-MB-231 [8]): inactive; Activity (MDA-MB-231 [9]): inactive; Activity (MDA-MB-231 [10]): inactive; Activity (MDA-MB-231 [11]): Active; Activity (MDA-MB-231 [12]): Active; Activity (MDA-MB-231 [2]): 150%
5 | CCCCCCCCCCCCCC(=O)N[C@H](C(=O)O)[C@H](O)c1ccc([N+](=O)[O-])cc1 | 150% | Active | inactive | Activity (MDA-MB-231 [2]): 150%
6 | CN(C)CCCCCCCCCCCC(=O)NCC(O)c1cccnc1 (racemic) | < 150% | inactive | inactive | –
7 | CCCCCCCCCCCCCC(=O)N[C@H](CO)C(=O)c1ccc([N+](=O)[O-])cc1 | – | Active | Active | –
8 | CN(C)CCCCCCCCCCCC(=O)NCC(O)c1ccccc1 (racemic) | >=150% | – | – | –
9 | C[C@@H](NC(=O)CCCCCCCCCCCN(C)C)[C@@H](O)c1ccccc1 | >=150% | – | – | –
10 | CN(C)CCCCCCCCCCCC(=O)NCC(O)c1ccncc1 (racemic) | >=150% | inactive | inactive | –
11 | CN(C)CCCCCCCCCCCC(=O)N[C@H](CO)[C@H](O)c1ccc([N+](=O)[O-])cc1 | >=150% | Active | 30% | –
